# According to ChEMBL document CHEMBL3217512, “Indole/triazole conjugates are selective inhibitors and inducers of bacterial biofilms” (Medchemcomm, 2013):
# Legend:
# Acinetobacter baumannii [1] = assay: Antimicrobial activity against Acinetobacter baumannii 19606 assessed as effect on planktonic growth at IC50 after 2 to 24 hrs by colony count method; set-up: species or system ATCC 19606
# Escherichia coli [2] = assay: Antimicrobial activity against Escherichia coli K-12 ER2718 assessed as effect on planktonic growth at IC50 after 2 to 24 hrs by colony count method; type: organism-based
# Escherichia coli [3] = assay: Antimicrobial activity against Escherichia coli K-12 ER2718 assessed as effect on planktonic growth at 50 uM after 2 to 24 hrs; type: organism-based
# Method in brief: (§1)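 Growth curve analysis of planktonic bacteria with each biofilm inducer at 50 μM, used to assess toxicity.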
# Staphylococcus aureus [4] = assay: Antimicrobial activity against Staphylococcus aureus 29213 assessed as effect on planktonic growth at IC50 after 2 to 24 hrs by colony count method; type: organism-based; conditions: in vivo
# Escherichia coli [5] = assay: Antimicrobial activity against Escherichia coli K-12 ER2718 assessed as effect on planktonic growth at PC25 after 2 to 24 hrs by colony count method; type: organism-based
# Escherichia coli [6] = assay: Antimicrobial activity against Escherichia coli K-12 ER2718 assessed as effect on planktonic growth at PC50 after 2 to 24 hrs by colony count method; type: organism-based; conditions: in vivo
# Escherichia coli [7] = assay: Antimicrobial activity against Escherichia coli K-12 ER2718 assessed as effect on planktonic growth at PC75 after 2 to 24 hrs; type: organism-based; conditions: in vivo
# Escherichia coli [8] = assay: Induction of biofilm formation in Escherichia coli K-12 ER2718 at 50 uM after 24 hrs by crystal violet staining-based assay relative to control; type: functional
# Method in brief: (§2)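 Static biofilm assay with compounds at 50 μM and crystal violet read-out, relative to an untreated control. Compounds increasing biofilm by less than 50% were called inducers, and by more than 50% strong inducers.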
# Staphylococcus aureus [9] = assay: Antimicrobial activity against Staphylococcus aureus 29213 assessed as effect on planktonic growth at IC50 after 2 to 24 hrs; type: organism-based; conditions: in vivo
# Escherichia coli [10] = assay: Antimicrobial activity against Escherichia coli K-12 ER2718 assessed as effect on planktonic growth at IC50 after 2 to 24 hrs; type: organism-based
# Staphylococcus aureus [11] = assay: Inhibition of biofilm formation in Staphylococcus aureus 29213 at 150 uM after 24 hrs by crystal violet staining-based assay relative to control; type: functional; conditions: Staphylococcus aureus, 29213, 24 h
# Escherichia coli [12] = assay: Induction of biofilm formation in Escherichia coli K-12 ER2718 assessed as concentration required for 25% promotion of biofilm formation after 24 hrs by crystal violet staining-based assay; type: functional
# Method in brief: (§3)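 For strong inducers of E. coli biofilm, dose-response curves were run in the static crystal violet assay. PC25, PC50 and PC75 are the concentrations promoting biofilm formation by 25%, 50% and 75%.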
# Escherichia coli [13] = assay: Antimicrobial activity against Escherichia coli K-12 ER2718 assessed as effect on planktonic growth at PC50 after 2 to 24 hrs; type: organism-based
# Acinetobacter baumannii [14] = assay: Inhibition of biofilm formation in Acinetobacter baumannii 19606 at 150 uM after 24 hrs by crystal violet staining-based assay relative to control; type: functional; conditions: ATCC 19606 = CIP 70.34 = JCM 6841, 24 h
# Escherichia coli [15] = assay: Antimicrobial activity against Escherichia coli K-12 ER2718 assessed as effect on planktonic growth at PC75 after 2 to 24 hrs by colony count method; type: organism-based; conditions: in vivo
# Acinetobacter baumannii [16] = assay: Antimicrobial activity against Acinetobacter baumannii 19606 assessed as effect on planktonic growth at IC50 after 2 to 24 hrs; set-up: species or system ATCC 19606
# Escherichia coli [17] = assay: Induction of biofilm formation in Escherichia coli K-12 ER2718 assessed as concentration required for 50% promotion of biofilm formation after 24 hrs by crystal violet staining-based assay; type: functional; method in brief: as §3
# Staphylococcus aureus [18] = assay: Inhibition of biofilm formation in methicillin-resistant Staphylococcus aureus BAA 44 at 150 uM after 24 hrs by crystal violet staining-based assay relative to control; type: functional; conditions: BAA 44, 24 h
# Method in brief: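 Static biofilm development in MRSA, read out by crystal violet staining against an untreated control. Initial screen at 150 μM. Inhibitors then went to dose-response, with IC50 taken as the concentration giving 50% inhibition of biofilm growth. Induction was judged at 50 μM: under 50% induction counted as "inducer", over 50% as "strong inducer".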
# Escherichia coli [19] = assay: Antimicrobial activity against Escherichia coli K-12 ER2718 assessed as effect on planktonic growth at PC25 after 2 to 24 hrs; type: organism-based
# Staphylococcus aureus [20] = assay: Antimicrobial activity against methicillin-resistant Staphylococcus aureus BAA 44 assessed as effect on planktonic growth at IC50 after 2 to 24 hrs; type: organism-based; conditions: in vivo
# Escherichia coli [21] = assay: Induction of biofilm formation in Escherichia coli K-12 ER2718 assessed as concentration required for 75% promotion of biofilm formation after 24 hrs by crystal violet staining-based assay; type: functional; method in brief: as §3
# Staphylococcus aureus [22] = assay: Antimicrobial activity against methicillin-resistant Staphylococcus aureus BAA 44 assessed as effect on planktonic growth at IC50 after 2 to 24 hrs by colony count method; type: organism-based; conditions: in vivo
# Staphylococcus aureus [23] = assay: Inhibition of biofilm formation in Staphylococcus aureus 29213 after 24 hrs by crystal violet staining-based assay; type: functional, organism-based; conditions: Staphylococcus aureus, 29213, 24 h
# Method in brief: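 Compounds active in the 150 μM screen were taken into dose-response studies under static conditions with a crystal violet read-out. IC50 is the concentration that inhibits 50% of biofilm growth relative to an untreated control.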
# Staphylococcus aureus [24] = assay: Antimicrobial activity against Staphylococcus aureus 29213 assessed as effect on planktonic growth at PC75 after 2 to 24 hrs by colony count method; type: organism-based; conditions: in vivo
# Staphylococcus aureus [25] = assay: Antimicrobial activity against Staphylococcus aureus 29213 assessed as effect on planktonic growth at PC25 after 2 to 24 hrs by colony count method; type: organism-based; conditions: in vivo
# Staphylococcus aureus [26] = assay: Antimicrobial activity against Staphylococcus aureus 29213 assessed as effect on planktonic growth at PC50 after 2 to 24 hrs by colony count method; type: organism-based; conditions: in vivo
# Staphylococcus aureus [27] = assay: Antimicrobial activity against Staphylococcus aureus 29213 assessed as effect on planktonic growth at 50 uM after 2 to 24 hrs; type: organism-based; method in brief: as §1
# Staphylococcus aureus [28] = assay: Antimicrobial activity against Staphylococcus aureus 29213 assessed as effect on planktonic growth at PC50 after 2 to 24 hrs; type: organism-based; conditions: in vivo
# Staphylococcus aureus [29] = assay: Induction of biofilm formation in Staphylococcus aureus 29213 at 50 uM after 24 hrs by crystal violet staining-based assay relative to control; type: functional; method in brief: as §2
# Staphylococcus aureus [30] = assay: Antimicrobial activity against Staphylococcus aureus 29213 assessed as effect on planktonic growth at PC75 after 2 to 24 hrs; type: organism-based; conditions: in vivo
# Staphylococcus aureus [31] = assay: Antimicrobial activity against Staphylococcus aureus 29213 assessed as effect on planktonic growth at PC25 after 2 to 24 hrs; type: organism-based; conditions: in vivo
# Escherichia coli [32] = assay: Inhibition of biofilm formation in Escherichia coli K-12 ER2718 at 150 uM after 24 hrs by crystal violet staining-based assay relative to control; type: functional; conditions: K-12 ER2718, 24 h
structure (smiles),measurement,setting,value
CCCCCc1ccc(C(=O)NCCn2cc(Cc3csc4ccccc34)nn2)cc1,Activity,Acinetobacter baumannii [1],Non-toxic
same,Activity,Escherichia coli [2],Non-toxic
same,Activity,Escherichia coli [3],Non-toxic
same,Activity,Staphylococcus aureus [4],Non-toxic
same,Activity,Escherichia coli [5],Non-toxic
same,Activity,Escherichia coli [6],Non-toxic
same,Activity,Escherichia coli [7],Non-toxic
same,Activity,Escherichia coli [8],>50%
same,Activity,Staphylococcus aureus [9],Non-toxic
same,Activity,Escherichia coli [10],Non-toxic
same,inhibition at 150 µM,Staphylococcus aureus [11],< 5%
same,Activity,Escherichia coli [12],26.7 µM
same,Activity,Escherichia coli [13],Non-toxic
same,inhibition at 150 µM,Acinetobacter baumannii [14],< 5%
same,Activity,Escherichia coli [15],Non-toxic
same,Activity,Acinetobacter baumannii [16],Non-toxic
same,Activity,Escherichia coli [17],99.8 µM
same,inhibition at 150 µM,Staphylococcus aureus [18],< 5%
same,Activity,Escherichia coli [19],Non-toxic
same,Activity,Staphylococcus aureus [20],Non-toxic
same,Activity,Escherichia coli [21],151.9 µM
same,Activity,Staphylococcus aureus [22],Non-toxic
CCCCCc1ccc(C(=O)NCCn2cc(Cc3c[nH]c4ccccc34)nn2)cc1,Activity,Acinetobacter baumannii [1],Non-toxic
same,Activity,Escherichia coli [2],Non-toxic
same,Activity,Escherichia coli [3],Non-toxic
same,Activity,Staphylococcus aureus [4],Non-toxic
same,Activity,Escherichia coli [5],Non-toxic
same,Activity,Escherichia coli [6],Non-toxic
same,Activity,Escherichia coli [7],Non-toxic
same,Activity,Escherichia coli [8],>50%
same,Activity,Staphylococcus aureus [9],Non-toxic
same,Activity,Escherichia coli [10],Non-toxic
same,Activity,Escherichia coli [12],48.3 µM
same,Activity,Escherichia coli [13],Non-toxic
same,inhibition at 150 µM,Acinetobacter baumannii [14],< 5%
same,Activity,Escherichia coli [15],Non-toxic
same,Activity,Acinetobacter baumannii [16],Non-toxic
same,Activity,Escherichia coli [17],74.8 µM
same,inhibition at 150 µM,Staphylococcus aureus [18],< 5%
same,Activity,Escherichia coli [19],Non-toxic
same,Activity,Staphylococcus aureus [20],Non-toxic
same,Activity,Escherichia coli [21],111.6 µM
same,Activity,Staphylococcus aureus [22],Non-toxic
same,IC50,Staphylococcus aureus [23],44.4 µM
O=C(NCCn1cc(Cc2c[nH]c3ccccc23)nn1)c1ccccc1F,Activity,Acinetobacter baumannii [1],Non-toxic
same,Activity,Escherichia coli [2],Non-toxic
same,Activity,Staphylococcus aureus [4],Non-toxic
same,Activity,Staphylococcus aureus [24],Non-toxic
same,Activity,Staphylococcus aureus [25],Non-toxic
same,Activity,Staphylococcus aureus [9],Non-toxic
same,Activity,Escherichia coli [10],Non-toxic
same,Activity,Staphylococcus aureus [26],Non-toxic
same,Activity,Staphylococcus aureus [27],Non-toxic
same,inhibition at 150 µM,Acinetobacter baumannii [14],15%
same,Activity,Acinetobacter baumannii [16],Non-toxic
same,Activity,Staphylococcus aureus [28],Non-toxic
same,Activity,Staphylococcus aureus [29],<50%
same,inhibition at 150 µM,Staphylococcus aureus [18],35%
same,Activity,Staphylococcus aureus [20],Non-toxic
same,Activity,Staphylococcus aureus [30],Non-toxic
same,Activity,Staphylococcus aureus [31],Non-toxic
same,Activity,Staphylococcus aureus [22],Non-toxic
same,inhibition at 150 µM,Escherichia coli [32],< 5%
O=C(NCCn1cc(Cc2csc3ccccc23)nn1)c1ccccc1F,Activity,Acinetobacter baumannii [1],Non-toxic
same,Activity,Escherichia coli [2],Non-toxic
same,Activity,Staphylococcus aureus [4],Non-toxic
same,Activity,Staphylococcus aureus [24],Non-toxic
same,Activity,Staphylococcus aureus [25],Non-toxic
same,Activity,Staphylococcus aureus [9],Non-toxic
same,Activity,Escherichia coli [10],Non-toxic
same,Activity,Staphylococcus aureus [26],Non-toxic
same,Activity,Staphylococcus aureus [27],Non-toxic
same,inhibition at 150 µM,Acinetobacter baumannii [14],< 5%
same,Activity,Acinetobacter baumannii [16],Non-toxic
same,Activity,Staphylococcus aureus [28],Non-toxic
same,Activity,Staphylococcus aureus [29],>50%
same,inhibition at 150 µM,Staphylococcus aureus [18],< 5%
same,Activity,Staphylococcus aureus [20],Non-toxic
same,Activity,Staphylococcus aureus [30],Non-toxic
same,Activity,Staphylococcus aureus [31],Non-toxic
same,Activity,Staphylococcus aureus [22],Non-toxic
same,inhibition at 150 µM,Escherichia coli [32],< 5%
CCCCCCCc1ccc(C(=O)NCCn2cc(Cc3c[nH]c4ccccc34)nn2)cc1,Activity,Acinetobacter baumannii [1],Non-toxic
same,Activity,Escherichia coli [2],Non-toxic
same,Activity,Escherichia coli [3],Non-toxic
same,Activity,Staphylococcus aureus [4],Non-toxic
same,Activity,Escherichia coli [5],Non-toxic
same,Activity,Escherichia coli [6],Non-toxic
same,Activity,Escherichia coli [7],Non-toxic
same,Activity,Escherichia coli [8],>50%
same,Activity,Staphylococcus aureus [9],Non-toxic
same,Activity,Escherichia coli [10],Non-toxic
same,Activity,Escherichia coli [12],50.5 µM
same,Activity,Escherichia coli [13],Non-toxic
same,inhibition at 150 µM,Acinetobacter baumannii [14],30%
same,Activity,Escherichia coli [15],Non-toxic
same,Activity,Acinetobacter baumannii [16],Non-toxic
same,Activity,Escherichia coli [17],80.7 µM
same,inhibition at 150 µM,Staphylococcus aureus [18],< 5%
same,Activity,Escherichia coli [19],Non-toxic
same,Activity,Staphylococcus aureus [20],Non-toxic
same,Activity,Escherichia coli [21],119.7 µM
same,Activity,Staphylococcus aureus [22],Non-toxic
same,IC50,Staphylococcus aureus [23],175 µM
